# From the M2OR odorant receptor database
# How the values were obtained:
# Settings in all cases: stereoisomer not certain
# [1] = biological target: T1, OR5AN1 (Homo sapiens) (UniProt Q8NGI8)
# T1 sequence (whole entry): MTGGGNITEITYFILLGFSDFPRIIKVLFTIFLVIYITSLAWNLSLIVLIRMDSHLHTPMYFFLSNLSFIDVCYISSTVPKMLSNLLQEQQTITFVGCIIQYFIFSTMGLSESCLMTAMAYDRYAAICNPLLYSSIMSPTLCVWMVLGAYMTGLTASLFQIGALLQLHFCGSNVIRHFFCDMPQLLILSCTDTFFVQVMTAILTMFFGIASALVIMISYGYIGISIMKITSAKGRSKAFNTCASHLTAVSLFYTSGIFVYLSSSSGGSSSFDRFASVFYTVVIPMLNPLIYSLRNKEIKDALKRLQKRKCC
# Procedure, shortened: (§1)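 Assay methods differ from source to source, frequently being transient luciferase assays in mammalian cell lines. For each receptor–molecule pair, the label responsive (active) applies when the original authors judged the measured signal statistically different from baseline, and non-responsive (inactive) applies otherwise.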
# [2] = biological target: T2, OR5AC2 (Homo sapiens) (UniProt Q9NZP5)
# T2 sequence (whole entry): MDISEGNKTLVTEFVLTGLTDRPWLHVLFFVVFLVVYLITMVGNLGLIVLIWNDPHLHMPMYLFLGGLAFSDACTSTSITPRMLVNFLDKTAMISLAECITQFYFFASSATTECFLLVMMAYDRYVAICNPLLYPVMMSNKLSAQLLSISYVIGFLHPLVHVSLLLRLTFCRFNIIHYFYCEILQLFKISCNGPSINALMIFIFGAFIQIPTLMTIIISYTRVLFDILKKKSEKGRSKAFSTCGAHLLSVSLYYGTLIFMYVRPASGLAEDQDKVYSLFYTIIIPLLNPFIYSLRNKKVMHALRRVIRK
# Procedure, shortened: as §1
# [3] = biological target: T3, OR5B17 (Homo sapiens) (UniProt Q8NGF7)
# T3 sequence (whole entry): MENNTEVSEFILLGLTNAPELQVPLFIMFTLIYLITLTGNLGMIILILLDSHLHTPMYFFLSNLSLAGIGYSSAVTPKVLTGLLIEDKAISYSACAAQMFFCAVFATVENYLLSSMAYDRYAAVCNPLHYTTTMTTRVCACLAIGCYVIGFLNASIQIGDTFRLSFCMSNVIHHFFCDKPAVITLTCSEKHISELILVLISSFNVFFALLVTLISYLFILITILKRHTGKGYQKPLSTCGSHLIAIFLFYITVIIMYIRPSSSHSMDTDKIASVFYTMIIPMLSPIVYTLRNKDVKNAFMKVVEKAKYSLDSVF
# Procedure, shortened: as §1
# [4] = biological target: OR5AK2 (Homo sapiens) (UniProt Q8NH90)
# Chain of OR5AK2 (Homo sapiens) (Q8NH90 whole entry): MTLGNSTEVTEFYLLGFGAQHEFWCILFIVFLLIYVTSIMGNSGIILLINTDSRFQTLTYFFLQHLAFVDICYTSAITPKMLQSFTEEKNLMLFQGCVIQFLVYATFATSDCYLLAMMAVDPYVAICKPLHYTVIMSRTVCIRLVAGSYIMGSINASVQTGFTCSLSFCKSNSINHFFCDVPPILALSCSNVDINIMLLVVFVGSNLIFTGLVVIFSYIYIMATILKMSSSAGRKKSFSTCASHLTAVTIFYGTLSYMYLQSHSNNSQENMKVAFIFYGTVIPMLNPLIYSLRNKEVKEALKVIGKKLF
# Procedure, shortened: as §1
# [5] = biological target: OR5AP2 (Homo sapiens) (UniProt Q8NGF4)
# Chain of OR5AP2 (Homo sapiens) (Q8NGF4 whole entry): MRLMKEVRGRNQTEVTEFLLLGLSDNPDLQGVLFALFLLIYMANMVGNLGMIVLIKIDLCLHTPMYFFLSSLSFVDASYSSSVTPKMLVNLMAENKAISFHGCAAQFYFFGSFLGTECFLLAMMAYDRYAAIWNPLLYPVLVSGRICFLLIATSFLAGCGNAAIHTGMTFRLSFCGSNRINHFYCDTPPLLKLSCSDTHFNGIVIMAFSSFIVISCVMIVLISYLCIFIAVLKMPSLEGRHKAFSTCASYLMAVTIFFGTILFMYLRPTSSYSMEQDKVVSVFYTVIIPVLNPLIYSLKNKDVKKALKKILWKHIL
# Procedure, shortened: as §1
# [6] = biological target: OR5AR1 (Homo sapiens) (UniProt Q8NGP9)
# Chain of OR5AR1 (Homo sapiens) (Q8NGP9 whole entry): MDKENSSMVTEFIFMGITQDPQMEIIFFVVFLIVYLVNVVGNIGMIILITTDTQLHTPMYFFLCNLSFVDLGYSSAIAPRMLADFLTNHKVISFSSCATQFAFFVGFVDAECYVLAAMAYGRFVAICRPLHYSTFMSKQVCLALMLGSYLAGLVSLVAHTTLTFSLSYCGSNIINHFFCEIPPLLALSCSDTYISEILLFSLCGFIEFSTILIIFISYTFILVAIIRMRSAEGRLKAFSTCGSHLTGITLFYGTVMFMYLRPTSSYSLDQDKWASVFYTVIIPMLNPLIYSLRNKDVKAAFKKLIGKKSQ
# Procedure, shortened: as §1
# [7] = biological target: OR5AS1 (Homo sapiens) (UniProt Q8N127)
# Chain of OR5AS1 (Homo sapiens) (Q8N127 whole entry): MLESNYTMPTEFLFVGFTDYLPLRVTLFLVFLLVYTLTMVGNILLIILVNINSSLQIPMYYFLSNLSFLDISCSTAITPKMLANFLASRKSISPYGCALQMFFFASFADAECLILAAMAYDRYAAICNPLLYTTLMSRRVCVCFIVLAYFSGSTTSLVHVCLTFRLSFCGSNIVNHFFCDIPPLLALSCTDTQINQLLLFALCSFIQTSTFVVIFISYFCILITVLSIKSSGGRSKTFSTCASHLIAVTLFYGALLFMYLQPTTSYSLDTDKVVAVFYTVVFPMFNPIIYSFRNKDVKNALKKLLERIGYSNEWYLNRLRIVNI
# Procedure, shortened: as §1
# [8] = biological target: OR5AU1 (Homo sapiens) (UniProt Q8NGC0)
# Chain of OR5AU1 (Homo sapiens) (Q8NGC0 whole entry): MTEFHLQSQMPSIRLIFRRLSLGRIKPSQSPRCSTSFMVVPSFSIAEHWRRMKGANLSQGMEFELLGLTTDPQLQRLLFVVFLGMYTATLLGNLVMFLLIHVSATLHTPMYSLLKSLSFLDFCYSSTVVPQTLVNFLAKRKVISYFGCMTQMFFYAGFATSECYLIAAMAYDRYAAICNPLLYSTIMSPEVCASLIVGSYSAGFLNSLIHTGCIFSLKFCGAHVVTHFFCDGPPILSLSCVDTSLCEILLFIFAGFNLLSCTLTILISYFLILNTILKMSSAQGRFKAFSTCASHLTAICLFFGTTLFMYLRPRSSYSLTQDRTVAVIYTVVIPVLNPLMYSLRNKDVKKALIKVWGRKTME
# Procedure, shortened: as §1
# [9] = biological target: OR5B12 (Homo sapiens) (UniProt Q96R08)
# Chain of OR5B12 (Homo sapiens) (Q96R08 whole entry): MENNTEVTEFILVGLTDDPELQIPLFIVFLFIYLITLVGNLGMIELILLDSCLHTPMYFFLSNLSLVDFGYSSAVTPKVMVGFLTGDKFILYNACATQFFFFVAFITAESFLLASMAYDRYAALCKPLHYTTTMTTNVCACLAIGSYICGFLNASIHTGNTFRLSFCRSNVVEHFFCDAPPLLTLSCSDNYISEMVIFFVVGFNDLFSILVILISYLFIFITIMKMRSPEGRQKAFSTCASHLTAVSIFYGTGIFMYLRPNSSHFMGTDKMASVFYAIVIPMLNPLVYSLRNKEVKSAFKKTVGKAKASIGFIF
# Procedure, shortened: as §1
# [10] = biological target: OR5B2 (Homo sapiens) (UniProt Q96R09)
# Chain of OR5B2 (Homo sapiens) (Q96R09 whole entry): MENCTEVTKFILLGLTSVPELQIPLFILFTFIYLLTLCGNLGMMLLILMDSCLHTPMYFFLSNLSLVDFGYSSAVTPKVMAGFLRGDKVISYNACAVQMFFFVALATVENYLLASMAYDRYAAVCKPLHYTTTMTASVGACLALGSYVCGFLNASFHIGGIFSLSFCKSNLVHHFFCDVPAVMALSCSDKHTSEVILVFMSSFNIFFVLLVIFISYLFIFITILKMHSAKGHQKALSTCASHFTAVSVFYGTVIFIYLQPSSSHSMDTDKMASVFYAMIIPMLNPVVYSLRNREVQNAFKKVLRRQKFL
# Procedure, shortened: as §1
# [11] = test system: OR5B2 E6D
# Chain of OR5B2 E6D (as listed by the source): as the sequence (Q96R09 whole entry) above, with E6D counted along it
# Procedure, shortened: as §1
# [12] = biological target: OR5B21 (Homo sapiens) (UniProt A6NL26)
# Chain of OR5B21 (Homo sapiens) (A6NL26 whole entry): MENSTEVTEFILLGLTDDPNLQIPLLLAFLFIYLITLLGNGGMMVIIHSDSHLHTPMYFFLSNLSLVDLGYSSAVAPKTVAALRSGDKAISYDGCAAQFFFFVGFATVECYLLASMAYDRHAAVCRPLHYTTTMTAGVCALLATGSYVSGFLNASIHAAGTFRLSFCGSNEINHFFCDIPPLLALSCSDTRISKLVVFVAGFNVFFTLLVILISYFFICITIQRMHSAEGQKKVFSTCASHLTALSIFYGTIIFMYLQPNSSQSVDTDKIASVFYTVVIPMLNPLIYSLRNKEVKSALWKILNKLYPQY
# Procedure, shortened: as §1
# [13] = biological target: OR5B3 (Homo sapiens) (UniProt Q8NH48)
# Chain of OR5B3 (Homo sapiens) (Q8NH48 whole entry): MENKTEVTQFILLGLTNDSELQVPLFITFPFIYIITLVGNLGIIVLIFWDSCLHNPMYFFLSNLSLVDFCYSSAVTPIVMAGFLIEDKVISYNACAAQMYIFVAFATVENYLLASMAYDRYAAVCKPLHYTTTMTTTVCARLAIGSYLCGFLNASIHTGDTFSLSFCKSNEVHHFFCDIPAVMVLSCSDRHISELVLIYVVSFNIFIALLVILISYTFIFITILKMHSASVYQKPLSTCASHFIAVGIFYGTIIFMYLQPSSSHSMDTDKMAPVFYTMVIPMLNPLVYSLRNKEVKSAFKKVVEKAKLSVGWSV
# Procedure, shortened: as §1
# [14] = test system: OR5B3 I198V G247A
# Procedure, shortened: as §1
# [15] = test system: OR5BC C141R
# Chain of OR5BC C141R (as listed by the source, stated change not applied): as the sequence (Q96R08 whole entry) above, with C141R counted along it
# Procedure, shortened: as §1
# [16] = test system: OR5BH L80I I85M
# Procedure, shortened: as §1
# [17] = test system: OR5BH L80I
# Chain of OR5BH L80I (as listed by the source, stated change not applied): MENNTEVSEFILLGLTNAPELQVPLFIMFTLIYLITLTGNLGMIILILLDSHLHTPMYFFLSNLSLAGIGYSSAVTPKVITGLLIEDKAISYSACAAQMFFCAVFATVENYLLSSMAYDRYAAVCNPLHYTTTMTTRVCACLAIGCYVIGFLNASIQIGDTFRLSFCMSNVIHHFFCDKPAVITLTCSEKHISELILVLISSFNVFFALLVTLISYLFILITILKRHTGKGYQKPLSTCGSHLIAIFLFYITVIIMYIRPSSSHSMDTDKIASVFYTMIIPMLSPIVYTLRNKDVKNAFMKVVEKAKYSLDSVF
# Procedure, shortened: as §1
# [18] = biological target: OR5C1 (Homo sapiens) (UniProt Q8NGR4)
# Chain of OR5C1 (Homo sapiens) (Q8NGR4 whole entry): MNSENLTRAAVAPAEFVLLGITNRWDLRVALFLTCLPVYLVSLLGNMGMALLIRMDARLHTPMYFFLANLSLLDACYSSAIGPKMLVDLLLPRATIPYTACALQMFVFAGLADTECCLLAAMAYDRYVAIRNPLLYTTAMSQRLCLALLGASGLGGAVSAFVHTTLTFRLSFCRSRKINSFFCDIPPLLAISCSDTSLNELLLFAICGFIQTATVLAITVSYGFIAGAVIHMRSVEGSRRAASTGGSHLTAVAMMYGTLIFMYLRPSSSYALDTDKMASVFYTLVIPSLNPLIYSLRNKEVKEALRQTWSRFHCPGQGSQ
# Procedure, shortened: as §1
# [19] = biological target: OR5AC1 (Homo sapiens) (UniProt P0C628)
# Chain of OR5AC1 (Homo sapiens) (P0C628 whole entry): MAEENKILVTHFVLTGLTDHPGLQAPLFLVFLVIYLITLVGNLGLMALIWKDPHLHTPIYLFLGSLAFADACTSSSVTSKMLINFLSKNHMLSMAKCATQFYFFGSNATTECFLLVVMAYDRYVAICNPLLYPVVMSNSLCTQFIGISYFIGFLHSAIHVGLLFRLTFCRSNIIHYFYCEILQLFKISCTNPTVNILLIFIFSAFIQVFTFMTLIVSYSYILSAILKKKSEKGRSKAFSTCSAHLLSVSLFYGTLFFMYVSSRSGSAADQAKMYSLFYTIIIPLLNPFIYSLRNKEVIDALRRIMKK
# Procedure, shortened: as §1
# [20] = biological target: OR5AL1 (Homo sapiens) (UniProt P0C617)
# Chain of OR5AL1 (Homo sapiens) (P0C617 whole entry): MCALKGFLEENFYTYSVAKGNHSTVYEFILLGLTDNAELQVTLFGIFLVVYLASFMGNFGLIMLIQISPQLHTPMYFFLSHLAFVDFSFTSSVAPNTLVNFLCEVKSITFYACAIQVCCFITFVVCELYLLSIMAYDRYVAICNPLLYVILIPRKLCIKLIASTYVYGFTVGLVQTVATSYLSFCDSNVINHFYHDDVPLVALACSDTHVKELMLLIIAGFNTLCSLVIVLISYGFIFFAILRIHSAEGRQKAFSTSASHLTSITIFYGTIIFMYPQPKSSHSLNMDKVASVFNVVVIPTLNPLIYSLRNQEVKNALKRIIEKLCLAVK
# Procedure, shortened: as §1
compound,measurement,setting,value
CC(=O)c1cc2c(cc1C)C(C)(C)C(C)CC2(C)C (stereo unspecified),odorant receptor agonist call,[1],inactive
O=CC=Cc1ccccc1,odorant receptor agonist call,[2],inactive
same,odorant receptor agonist call,[3],inactive
O=Cc1ccccc1,odorant receptor agonist call,[2],inactive
same,odorant receptor agonist call,[3],inactive
CC(=O)c1cc(C(C)(C)C)cc2c1CCC2(C)C,odorant receptor agonist call,[1],inactive
C=CCc1ccc(OC)cc1,odorant receptor agonist call,[2],inactive
same,odorant receptor agonist call,[3],inactive
C=CCOC(=O)Cc1ccccc1,odorant receptor agonist call,[2],inactive
same,odorant receptor agonist call,[4],inactive
same,odorant receptor agonist call,[1],inactive
same,odorant receptor agonist call,[5],inactive
same,odorant receptor agonist call,[6],inactive
same,odorant receptor agonist call,[7],inactive
same,odorant receptor agonist call,[8],inactive
same,odorant receptor agonist call,[9],inactive
same,odorant receptor agonist call,[3],inactive
same,odorant receptor agonist call,[10],inactive
same,odorant receptor agonist call,[11],inactive
same,odorant receptor agonist call,[12],inactive
same,odorant receptor agonist call,[13],inactive
same,odorant receptor agonist call,[14],inactive
same,odorant receptor agonist call,[15],inactive
same,odorant receptor agonist call,[16],inactive
same,odorant receptor agonist call,[17],inactive
same,odorant receptor agonist call,[18],inactive
Cc1c([N+](=O)[O-])c(C)c([N+](=O)[O-])c(C(C)(C)C)c1[N+](=O)[O-],odorant receptor agonist call,[19],inactive
same,odorant receptor agonist call,[2],inactive
same,odorant receptor agonist call,[4],inactive
same,odorant receptor agonist call,[20],inactive
same,odorant receptor agonist call,[1],active
same,odorant receptor agonist call,[5],inactive
same,odorant receptor agonist call,[6],inactive
same,odorant receptor agonist call,[7],inactive
same,odorant receptor agonist call,[8],inactive
same,odorant receptor agonist call,[9],inactive
same,odorant receptor agonist call,[3],inactive
same,odorant receptor agonist call,[10],inactive
same,odorant receptor agonist call,[12],inactive
same,odorant receptor agonist call,[13],inactive
same,odorant receptor agonist call,[18],inactive
